Bioassay records (PubChem BioAssay)
UBC13 polyUb: UBC13 polyubiquitin chain formation inhibitors, primary screen, biochemical, TR-FRET, uHTS; Ubiquitin-conjugating enzyme E2 N (Homo sapiens), P61088; inhibition, % at 20 µM; 0.47% of 330,000 active; AID 485273, 2010; in the data active means inhibition above about 45%, passing the limit was not always enough
Target sequence (P61088 whole entry, looked up): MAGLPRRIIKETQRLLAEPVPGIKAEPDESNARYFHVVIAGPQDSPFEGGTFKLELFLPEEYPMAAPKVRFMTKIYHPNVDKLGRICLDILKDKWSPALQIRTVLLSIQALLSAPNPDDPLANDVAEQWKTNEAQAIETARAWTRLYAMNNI
SENP7 inh: SENP7 protease inhibitors, primary screen, biochemical, luminescence, uHTS; 1.5% of 330,000 active; inhibition, % at 5 µM; Sentrin-specific protease 7 (Homo sapiens), Q9BQF6; recombinant SENP7, Z-RLRGG-aminoluciferin luminescence, 40 min;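 active means inhibition above about 50% at the single test dose, limit read from the data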
Apaf1 inhib: inhibitors of human Apaf-1 apoptosome, primary screen, biochemical, DEVD-Rh110 fluorescence, uHTS | Apoptotic protease-activating factor 1 (Homo sapiens), O14727 | reconstituted apoptosome caspase-3 activity | inhibition, % at 20 µM | 0.71% of 330,000 active | AID 489030, 2010; active means inhibition of at least 40% at 20 µM
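Material: reconstituted apoptosome with Apaf-1, cytochrome c, caspase-9, procaspase-3, dATP. Technique: Rh110 fluorescence intensity. Buffer or medium: pH 7.5 Hepes buffer with CHAPS, BSA, DTT. Times: 30 min plus 50 min, RT.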
SENP8 block-1: human SENP8 protease inhibitors, primary screen, biochemical, fluorescence, Nedd8 protein substrate, uHTS | Sentrin-specific protease 8 (Homo sapiens), Q96LD8 | recombinant SENP8 | inhibition, % at 20 µM | 0.64% of 360,000 active | AID 602440, 2012; in the data active means inhibition mostly above about 40%, no sharp cut-off; inactive means mostly below about 27%
Target sequence (Q96LD8 whole entry, looked up): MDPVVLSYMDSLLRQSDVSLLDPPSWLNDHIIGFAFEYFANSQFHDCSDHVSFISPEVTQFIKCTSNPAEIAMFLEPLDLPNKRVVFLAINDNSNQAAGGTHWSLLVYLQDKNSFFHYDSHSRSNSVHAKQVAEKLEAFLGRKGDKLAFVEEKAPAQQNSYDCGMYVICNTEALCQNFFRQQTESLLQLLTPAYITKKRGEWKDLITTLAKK
SENP6 block: SENP6 protease inhibitors, primary screen, biochemical, luminescence, uHTS. 1.8% of 330,000 active. Recombinant SENP6 catalytic domain, aminoluciferin luminescence. inhibition, % at 10 µM. Sentrin-specific protease 6 (Homo sapiens), Q9GZR1;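 active means inhibition above about 50% at the single tested dose, limit read from the data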
SENP8 block-2: SENP8 protease inhibitors, primary screen, biochemical, luminescence. inhibition, % at 10 µM. 1.2% of 330,000 active. AID 2540, 2010. Sentrin-specific protease 8 (Homo sapiens), Q96LD8. purified SENP8, Z-RLRGG-aminoluciferin cleavage; in the data active means inhibition above about 50%
SENP8 confirm: SENP8 protease inhibitors, retest, confirmation, biochemical, luminescence, single concentration | shares compounds with SENP7 inh | 40% of 6,200 active | Recombinant SENP8, Z-RLRGG-aminoluciferin luminescence, 60 min | inhibition, % at 12.5 µM;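 active means mean inhibition across replicates above about 50%, limit read from the data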
SENP6 confirm: SENP6 protease inhibitors, confirmation, biochemical, luminescence, single concentration. shares compounds with SENP7 inh. recombinant SENP6, Z-RLRGG-aminoluciferin luminescence. inhibition, % at 12.5 µM. 58% of 6,200 active. AID 488915, 2010
SENP7 conf: SENP7 protease inhibitors, retest, confirmation, biochemical, luminescence, single concentration. shares compounds with SENP7 inh. recombinant SENP7, Z-RLRGG-aminoluciferin luminescence, 40 min. inhibition, % at 12.5 µM. AID 488917, 2010. 69% of 6,200 active
Casp3 select: caspase-3 protease inhibitors, confirmation, selectivity assay for SENP inhibitor project, biochemical, single concentration | shares compounds with SENP7 inh | purified caspase-3, Z-DEVD-aminoluciferin luminescence, 60 min | inhibition, % at 12.5 µM | 60% of 6,200 active | AID 488918, 2010;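 active means mean inhibition above about 50%, limit read from the data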
Target sequence (P42574 28-227 limits assumed): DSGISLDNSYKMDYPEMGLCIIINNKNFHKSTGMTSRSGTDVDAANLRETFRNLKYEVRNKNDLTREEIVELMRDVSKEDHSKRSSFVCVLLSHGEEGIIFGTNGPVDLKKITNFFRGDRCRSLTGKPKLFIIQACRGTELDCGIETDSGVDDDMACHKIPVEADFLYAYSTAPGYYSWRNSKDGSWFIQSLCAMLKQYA
Luc interf: luminescence interference (SENP counter-screen); Pre-incubated SENP8/Z-RLRGG-aminoluciferin, luciferase luminescence interference; inhibition, % at 12.5 µM; 39% of 6,200 active; AID 488919; shares compounds with SENP7 inh;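 active means mean inhibition above about 50% when retested at one dose, limit read from the data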
Numbers stand for hits; 0 = inactive; - = no result given. Shown are actives, neighbours in structure and some others; about 3% of the full set was active somewhere.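 How the source made its calls, unless noted: active means mean inhibition above about 50% in the one-dose retest (limit read from the data); inactive means the rest.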

SMILES	UBC13 polyUb	SENP7 inh	Apaf1 inhib	SENP8 block-1	SENP6 block	SENP8 block-2	SENP8 confirm	SENP6 confirm	SENP7 conf	Casp3 select	Luc interf
Cc1ccc(C(=O)NCCN2CCC(n3c(=O)[nH]c4ccccc43)CC2)cc1	-	-	-	0	-	-	-	-	-	-	-
Cc1cc(C(=O)Nc2ccc3ccccc3c2)oc1C	0	54	0	0	68	61	0	66	89	50	53
O=C(NCc1ccccc1)c1ccc(F)c(F)c1	0	0	0	0	0	0	-	-	-	-	-
O=C(COC(=O)c1ccccc1Sc1ccc(C(F)(F)F)cc1[N+](=O)[O-])NC(=O)NC1CCCC1	0	0	40.4	0	0	0	-	-	-	-	-
Cn1cc([C@]2(O)C(=O)Nc3ccc(Br)cc32)c2ccccc21	-	-	-	0	-	-	-	-	-	-	-
O=c1cc(-c2ccc3c(c2)OCO3)oc2ccccc12	0	76.7	0	0	0	0	0	0	0	0	0
COc1ccc(C(=O)CC(=O)c2ccccc2O)cc1	0	0	0	0	51.1	0	0	0	82.7	0	53.9
O=S(=O)(NC1CCCCC1NCc1ccco1)c1ccc(Cl)cc1 (stereo not given)	0	91.7	0	0	0	0	0	0	0	0	0
Cc1cc(/C=C2\SC(=S)N(C)C2=O)c(C)n1-c1ccc(O)cc1	0	0	0	0	79	58	0	84	92	-	0
CCOC(=O)[C@]12CCC=C1N(Cc1cccc3ccccc13)C(=O)[C@H](CC(=O)NCCCN1CCCC1=O)C2	-	-	-	0	-	-	-	-	-	-	-
CNc1n[nH]c(-c2ccccc2)n1	-	-	-	0	-	-	-	-	-	-	-
O=C(Nc1nc2ccccc2s1)c1c(F)cccc1Cl	0	0	0	0	0	0	-	-	-	-	-
Oc1ccc(Br)cc1C1Nc2ccccc2S1 (stereo not given)	0	79	0	0	0	0	0	0	0	0	0
C=CCOc1cccc(/C=C/c2nc3ccccc3c(=O)[nH]2)c1	0	82	0	0	0	0	0	0	0	0	0
COc1ccc(C(=O)CSc2nnc(Cc3ccccc3)o2)cc1	0	59.5	0	0	0	0	0	0	0	0	0
COC(=O)C(N)Cc1ccc(O)c(O)c1 (stereo not given)	0	0	0	0	0	0	-	-	-	-	-
O=C1S/C(=C\c2ccc(O)c([N+](=O)[O-])c2)C(=O)N1c1ccccc1Cl	0	0	0	0	0	0	-	-	-	-	-
CC(O)(c1cccc(F)c1)c1nc(-c2ccc3ccccc3c2)cs1 (stereo not given)	-	-	-	0	-	-	-	-	-	-	-
COc1ccc(C(=O)Nc2ccc(N3CCCCC3)cc2)cc1Br	0	68.4	0	0	0	0	0	0	0	0	0
Cc1cc(-c2cccs2)n[nH]1	0	0	0	0	0	0	-	-	-	-	-
COC(=O)[C@@]12C[C@@H](CC(=O)NCc3ccc(C)o3)C(=O)N(Cc3ccc4c(c3)OCO4)C1=CCC(C)(C)C2	-	-	-	0	-	-	-	-	-	-	-
CCOc1ccc(OCC)c(NC(=O)CSCCc2ccccn2)c1	0	0	0	0	82	0	0	0	0	0	0
O=c1c(-c2ccc(Cl)cc2)c[nH]n1-c1ccccc1	0	0	0	0	54.4	0	0	0	0	65.8	0
Cc1ccc(/C=C2\Sc3ccccc3C2=O)s1	0	96	0	0	94	89	0	86	94	67	65
CN(C)c1ccc(-c2ccnc3c2CC(C)(C(=O)NCCc2ccccc2)O3)cc1 (stereo not given)	-	-	-	0	-	-	-	-	-	-	-
SMILES	UBC13 polyUb	SENP7 inh	Apaf1 inhib	SENP8 block-1	SENP6 block	SENP8 block-2	SENP8 confirm	SENP6 confirm	SENP7 conf	Casp3 select	Luc interf
NC(=O)c1cccc(-c2ccnc3c2CC(C(=O)Nc2ccc(Cl)cc2)O3)c1 (stereo not given)	-	-	-	0	-	-	-	-	-	-	-
CC1Nc2ncnc(N3CCc4ccccc4C3)c2N(Cc2ccccc2)C1=O (stereo not given)	-	-	-	0	-	-	-	-	-	-	-
CNc1cnc(-c2ccsc2)cn1	-	-	-	0	-	-	-	-	-	-	-
O=C(Nc1ccc(-c2noc(-c3cccs3)n2)cc1)c1cccnc1	0	54.5	0	0	0	0	0	0	68.4	0	0
N=c1n(Cc2ccc(Cl)cc2)c2ccccc2n1CC(O)COc1ccccc1 (stereo not given)	0	0	0	0	0	0	-	-	-	-	-
O=C(NCCO)c1ccc2c3n(nc2c1)-c1ccc(Cl)cc1CO3	0	0	0	0	0	0	-	-	-	-	-
CC(=O)c1ccc(N=Nc2ccc(N)cc2)cc1	0	78	0	46	75	0	60	62	88	62	0
CCCCCCCNC(=O)C1(CC2CC(c3ccc(Cl)cc3)=NO2)CCN(C(=O)Cc2ccc(F)cc2)CC1 (stereo not given)	0	0	0	0	0	0	-	-	-	-	-
Cc1ccc2nc(-c3ccc(O)cc3)oc2c1	0	74	0	0	85	85	84	84	94	68	0
Cc1ccc(CN2CCN(CC(=O)N/N=C/c3ccccc3F)CC2)cc1	0	0	0	0	55	0	0	0	0	0	0
Cn1c(COc2ccc(F)cc2)nc2ccccc21	0	61	0	0	62	0	60	58	83	76	64
O=C(CCc1ccccc1)Nc1nc2c(F)cc(F)cc2s1	0	0	0	0	0	0	-	-	-	-	-
CCCNC(=O)C1(C)CCN(C(=O)c2cccc(Cl)c2)C1 (stereo not given)	-	-	-	0	-	-	-	-	-	-	-
C#CCNC(=O)C[C@@H]1C[C@@]2(C(=O)OC)CC(C)(C)CC=C2N(Cc2ccccc2)C1=O	-	-	-	0	-	-	-	-	-	-	-
